Activity calls are given as the source filed them. No cut-off for these calls is given here.
Columns and labels:
[1] = system: Mus musculus; assay: Dose normalized AUC (0 to 24 hrs) in mouse at 1 mg/kg, po administered as single dose; type: ADME, organism-based; conditions: in vivo
Procedure, shortened: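 Single oral dose of 1 mg/kg. Vehicle was 20% HPBCD for mouse and 0.4% HPMC for dog and monkey. Plasma AUC over 0–24 h, dose-normalized, reported in μM·h.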

[2] = Clearance in monkey at 1 mg/kg, iv; type: ADME, organism-based, Macaca mulatta; conditions: rhesus monkey, in vivo
[3] = Clearance in dog at 1 mg/kg, iv; type: ADME, organism-based, Canis lupus familiaris; conditions: in vivo
[4] = target: Cytochrome P450 2D6 (Homo sapiens, UniProt P10635); assay: Inhibition of CYP2D6 (unknown origin); type: ADME
[5] = target: Cytochrome P450 1A2 (Homo sapiens, UniProt P05177); assay: Inhibition of CYP1A2 (unknown origin); type: ADME
[6] = system: A549; assay: Antitumor activity against human A549 cells xenografted in nude mouse assessed as tumor growth inhibition at 100 mg/kg, po qd administered with cycle of 3 days on, 4 days off for 30 days relative to control; type: functional; conditions: read-out: TGI
Procedure, shortened: (§1)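 Mice bearing A549 NSCLC xenografts. The test agent was given orally, either daily or intermittently (daily for 3 days, then 4 days off). Paclitaxel was given at 20 mg/kg ip weekly, alone or in combination. Read-out was tumor growth inhibition.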

[7] = target: Cytochrome P450 2C8 (Homo sapiens, UniProt P10632); assay: Inhibition of CYP2C8 (unknown origin); type: ADME
[8] = system: Mus musculus; assay: Toxicity in nude mouse xenografted with human SJSA1 cells assessed as body weight loss at 100 to 200 mg/kg, po qd continuously for 30 days; type: organism-based, SJSA-1; conditions: in vivo, 720 h
Procedure, shortened: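 Nude mice bearing SJSA-1 osteosarcoma xenografts, n = 5 per group. Dosing was oral in 20% HPBCD, either continuous daily at 100 and 200 mpk or intermittent (daily for 3 days on, 4 days off). Body weight was compared against a vehicle-control group.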

[9] = system: ML-2; assay: Antiproliferative activity against human ML2 cells expressing wild type p53 after 72 hrs by CellTitre-Glo assay; type: functional, cell-based
Procedure, shortened: (§2)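 Cell lines exposed to compound for 72 h; viability read by CellTiter-Glo and IC50 derived. p53 coding-region mutation status of each line established by direct sequencing.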

[10] = system: A549; assay: Antitumor activity against human A549 cells xenografted in nude mouse assessed as tumor growth inhibition at 100 mg/kg, po qd administered with cycle of 3 days on, 4 days off for 30 days coadministered with 20 mg/kg, ip once weekly paclitaxel relative to control; type: functional; procedure, shortened: as §1
[11] = target: Cytochrome P450 2C9 (Homo sapiens, UniProt P11712); assay: Inhibition of CYP2C9 (unknown origin); type: ADME
[12] = target: Tumour suppressor p53/oncoprotein Mdm2 (Homo sapiens, UniProt Q00987); assay: Inhibition of human recombinant His-tagged MDM2 (1 to 118 residues) interaction with FAM-tagged p53-based peptide (unknown origin) incubated for 15 mins by fluorescence polarization assay; type: protein assay
[13] = system: NCI-H460; assay: Antiproliferative activity against human NCI-H460 cells expressing wild type p53 after 72 hrs by CellTitre-Glo assay; type: functional, cell-based; procedure, shortened: as §2
[14] = Permeability from apical to basolateral side in human Caco2 cells; type: ADME, cell-based; conditions: Caco-2, read-out: permeability
[15] = system: A498; assay: Antiproliferative activity against human A498 cells expressing wild type p53 after 72 hrs by CellTitre-Glo assay; type: functional, cell-based; procedure, shortened: as §2
[16] = Antitumor activity against human SJSA1 cells xenografted in nude mouse assessed as tumor growth inhibition at 200 mg/kg, po qd continuously for 30 days relative to control; type: functional; conditions: SJSA-1, po, 720 h, read-out: TGI
Procedure, shortened: (§3)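 Nude mice bearing SJSA-1 osteosarcoma xenografts, n = 5 per group. Oral dosing in 20% HPBCD, given either intermittently (daily, 3 days on/4 days off) or continuously daily. Body weight was monitored against a vehicle control group.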

[17] = system: A2780; assay: Antitumor activity against human A2780 cells xenografted in nude mouse harboring wild type p53 assessed as tumor growth inhibition at 50 mg/kg, po bid continuously for 15 days coadministered with 40 mg/kg, ip, once weekly docetaxel relative to control; type: functional
Procedure, shortened: (§4)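 Wild-type p53 mice bearing A2780 ovarian xenografts. The test agent was given at 50 mg/kg orally twice daily, continuously. Docetaxel was given at 40 mg/kg ip weekly, twice in total. Each was given alone and in combination. Read-out was tumor growth inhibition.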

[18] = Antitumor activity against human SJSA1 cells xenografted in nude mouse assessed as tumor growth inhibition at 200 mg/kg, po qd administered with cycle of 3 days on, 4 days off for 30 days relative to control; type: functional; conditions: SJSA-1, po, read-out: TGI; procedure, shortened: as §3
[19] = Antiproliferative activity against human HCT116 cells expressing wild type p53 after 72 hrs by CellTitre-Glo assay; type: functional, cell-based; conditions: HCT-116, 72 h
Procedure, shortened: (§5)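 Cancer cell lines of known p53 coding-region status (checked by direct sequencing) were exposed to the compound for 72 h. Viability was read with CellTiter-Glo, and the IC50 was taken from these readings.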

[20] = system: SK-UT-1; assay: Antiproliferative activity against human SK-UT-1 cells harboring mutant p53 after 72 hrs by CellTitre-Glo assay; type: functional, cell-based; conditions: SK-UT-1, 72 h; procedure, shortened: as §5
[21] = target: Cytochrome P450 3A4 (Homo sapiens, UniProt P08684); assay: Time dependent inhibition of CYP3A4 (unknown origin); type: ADME
[22] = system: MOLM-13; assay: Antiproliferative activity against human MOLM13 cells expressing wild type p53 after 72 hrs by CellTitre-Glo assay; type: functional, cell-based; procedure, shortened: as §2
[23] = Antitumor activity against human SJSA1 cells xenografted in nude mouse assessed as tumor growth inhibition at 100 mg/kg, po qd administered with cycle of 3 days on, 4 days off for 30 days relative to control; type: functional; conditions: SJSA-1, po, read-out: TGI; procedure, shortened: as §3
[24] = system: LOX IMVI; assay: Antiproliferative activity against human LOXIMVI cells expressing wild type p53 after 72 hrs by CellTitre-Glo assay; type: functional, cell-based; procedure, shortened: as §2
[25] = system: A2780; assay: Antitumor activity against human A2780 cells xenografted in nude mouse harboring wild type p53 assessed as tumor growth inhibition at 50 mg/kg, po bid continuously for 15 days relative to control; type: functional; conditions: 360 h, read-out: TGI; procedure, shortened: as §4
[26] = system: Daudi; assay: Antiproliferative activity against human Daudi cells expressing wild type p53 after 72 hrs by CellTitre-Glo assay; type: functional, cell-based; procedure, shortened: as §2
[27] = system: A2780; assay: Antiproliferative activity against human A2780 cells expressing wild type p53 after 72 hrs by CellTitre-Glo assay; type: functional, cell-based; procedure, shortened: as §2
[28] = Antiproliferative activity against p53 null human H1299 cells after 72 hrs by CellTitre-Glo assay; type: functional, cell-based; conditions: NCI-H1299, 72 h; procedure, shortened: as §5
[29] = system: HCT-116; assay: Selectivity ratio of IC50 for human SK-UT-1 cells harboring mutant p53 to IC50 for human HCT116 cells expressing wild type p53; type: functional
Procedure, shortened: (§6)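 Ratio of two IC50s, each from a 72 h CellTiter-Glo viability assay. p53 coding-region status was confirmed by direct sequencing. The ratio is p53-mutant (SK-UT-1) or p53-null (H1299) IC50 divided by wild-type p53 (SJSA-1 or HCT116) IC50.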

[30] = system: HCT-116; assay: Selectivity ratio of IC50 for p53 null human H1299 cells to IC50 for human HCT116 cells expressing wild type p53; type: functional; procedure, shortened: as §6
[31] = system: WM-115; assay: Antiproliferative activity against human WM115 cells expressing wild type p53 after 72 hrs by CellTitre-Glo assay; type: functional, cell-based; procedure, shortened: as §2

Cytochrome P450 1A2, sequence (P05177 whole entry): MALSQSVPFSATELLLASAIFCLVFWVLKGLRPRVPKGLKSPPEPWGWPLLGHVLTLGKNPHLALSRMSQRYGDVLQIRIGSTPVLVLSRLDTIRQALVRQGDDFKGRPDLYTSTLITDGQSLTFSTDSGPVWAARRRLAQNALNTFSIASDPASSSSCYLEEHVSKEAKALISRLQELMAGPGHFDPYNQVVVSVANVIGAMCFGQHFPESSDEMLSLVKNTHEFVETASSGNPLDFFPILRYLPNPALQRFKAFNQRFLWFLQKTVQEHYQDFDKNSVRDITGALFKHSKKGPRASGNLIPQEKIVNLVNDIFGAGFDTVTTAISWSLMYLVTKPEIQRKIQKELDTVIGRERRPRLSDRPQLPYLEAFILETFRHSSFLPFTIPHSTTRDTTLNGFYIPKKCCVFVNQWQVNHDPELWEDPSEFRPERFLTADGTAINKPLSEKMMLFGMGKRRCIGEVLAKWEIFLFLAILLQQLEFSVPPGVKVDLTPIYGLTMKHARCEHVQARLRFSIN
Tumour suppressor p53/oncoprotein Mdm2, sequence (P04637 whole entry, the tested form may be a part): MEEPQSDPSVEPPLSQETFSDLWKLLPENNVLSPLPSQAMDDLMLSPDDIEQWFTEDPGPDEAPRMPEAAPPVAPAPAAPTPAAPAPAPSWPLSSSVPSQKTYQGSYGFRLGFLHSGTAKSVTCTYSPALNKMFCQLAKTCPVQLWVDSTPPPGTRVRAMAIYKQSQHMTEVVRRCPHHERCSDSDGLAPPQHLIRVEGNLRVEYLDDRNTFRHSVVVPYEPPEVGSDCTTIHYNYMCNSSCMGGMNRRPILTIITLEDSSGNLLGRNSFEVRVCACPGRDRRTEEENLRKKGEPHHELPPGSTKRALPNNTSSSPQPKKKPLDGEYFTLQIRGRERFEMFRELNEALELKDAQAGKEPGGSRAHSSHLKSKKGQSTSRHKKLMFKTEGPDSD
Tumour suppressor p53/oncoprotein Mdm2, sequence (Q00987 whole entry, the tested form may be a part): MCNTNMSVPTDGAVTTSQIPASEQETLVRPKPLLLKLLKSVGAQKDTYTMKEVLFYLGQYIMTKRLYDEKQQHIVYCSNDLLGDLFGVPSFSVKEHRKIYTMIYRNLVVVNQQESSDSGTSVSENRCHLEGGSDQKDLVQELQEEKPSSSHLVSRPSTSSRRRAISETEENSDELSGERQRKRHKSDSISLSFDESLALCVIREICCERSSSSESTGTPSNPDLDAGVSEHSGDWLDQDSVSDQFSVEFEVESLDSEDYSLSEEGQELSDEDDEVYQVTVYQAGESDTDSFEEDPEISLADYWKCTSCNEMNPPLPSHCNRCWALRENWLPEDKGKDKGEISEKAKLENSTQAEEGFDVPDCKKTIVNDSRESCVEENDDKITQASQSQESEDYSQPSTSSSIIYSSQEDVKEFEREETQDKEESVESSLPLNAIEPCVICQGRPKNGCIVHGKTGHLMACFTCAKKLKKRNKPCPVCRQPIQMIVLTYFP
Cytochrome P450 2C9, sequence (P11712 whole entry, the tested form may be a part): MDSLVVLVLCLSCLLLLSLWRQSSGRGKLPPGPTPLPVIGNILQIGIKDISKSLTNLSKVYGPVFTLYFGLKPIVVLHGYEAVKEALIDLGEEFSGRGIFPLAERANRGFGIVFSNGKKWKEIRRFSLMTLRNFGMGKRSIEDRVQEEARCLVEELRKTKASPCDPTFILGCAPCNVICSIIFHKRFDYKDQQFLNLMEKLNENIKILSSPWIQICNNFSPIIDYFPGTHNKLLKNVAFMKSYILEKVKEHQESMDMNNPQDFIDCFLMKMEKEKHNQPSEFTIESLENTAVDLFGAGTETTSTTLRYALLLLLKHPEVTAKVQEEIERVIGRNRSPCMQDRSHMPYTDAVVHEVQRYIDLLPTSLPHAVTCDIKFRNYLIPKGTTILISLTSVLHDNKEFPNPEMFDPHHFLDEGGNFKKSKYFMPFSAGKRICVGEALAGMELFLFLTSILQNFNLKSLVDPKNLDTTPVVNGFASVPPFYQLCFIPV
Cytochrome P450 2C8, sequence (P10632 whole entry): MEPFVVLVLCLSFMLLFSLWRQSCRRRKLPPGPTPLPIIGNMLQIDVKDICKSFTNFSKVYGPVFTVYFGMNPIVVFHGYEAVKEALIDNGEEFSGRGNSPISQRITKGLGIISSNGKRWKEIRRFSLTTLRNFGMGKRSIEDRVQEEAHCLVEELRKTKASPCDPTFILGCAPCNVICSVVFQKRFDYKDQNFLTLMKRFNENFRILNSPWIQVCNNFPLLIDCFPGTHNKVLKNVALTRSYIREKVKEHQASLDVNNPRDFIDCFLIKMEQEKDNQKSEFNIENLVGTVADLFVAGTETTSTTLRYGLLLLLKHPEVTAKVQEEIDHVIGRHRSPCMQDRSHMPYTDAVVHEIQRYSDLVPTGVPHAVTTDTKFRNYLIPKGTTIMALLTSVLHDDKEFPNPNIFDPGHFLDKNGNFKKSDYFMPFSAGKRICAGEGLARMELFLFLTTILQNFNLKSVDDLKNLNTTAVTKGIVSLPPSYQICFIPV
Cytochrome P450 3A4, sequence (P08684 whole entry): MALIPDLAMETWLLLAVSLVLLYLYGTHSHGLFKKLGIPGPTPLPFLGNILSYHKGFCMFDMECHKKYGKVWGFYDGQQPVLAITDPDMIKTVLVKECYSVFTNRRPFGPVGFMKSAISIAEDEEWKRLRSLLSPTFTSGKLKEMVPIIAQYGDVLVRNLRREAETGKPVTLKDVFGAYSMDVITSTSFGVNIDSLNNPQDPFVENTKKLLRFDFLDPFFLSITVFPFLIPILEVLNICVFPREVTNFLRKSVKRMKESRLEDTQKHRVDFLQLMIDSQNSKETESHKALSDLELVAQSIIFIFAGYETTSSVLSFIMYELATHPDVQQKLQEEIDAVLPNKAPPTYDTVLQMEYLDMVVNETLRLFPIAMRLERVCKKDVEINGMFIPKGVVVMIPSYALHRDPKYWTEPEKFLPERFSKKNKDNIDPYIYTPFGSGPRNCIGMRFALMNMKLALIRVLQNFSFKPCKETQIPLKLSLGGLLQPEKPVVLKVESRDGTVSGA
Cytochrome P450 2D6, sequence (P10635 whole entry): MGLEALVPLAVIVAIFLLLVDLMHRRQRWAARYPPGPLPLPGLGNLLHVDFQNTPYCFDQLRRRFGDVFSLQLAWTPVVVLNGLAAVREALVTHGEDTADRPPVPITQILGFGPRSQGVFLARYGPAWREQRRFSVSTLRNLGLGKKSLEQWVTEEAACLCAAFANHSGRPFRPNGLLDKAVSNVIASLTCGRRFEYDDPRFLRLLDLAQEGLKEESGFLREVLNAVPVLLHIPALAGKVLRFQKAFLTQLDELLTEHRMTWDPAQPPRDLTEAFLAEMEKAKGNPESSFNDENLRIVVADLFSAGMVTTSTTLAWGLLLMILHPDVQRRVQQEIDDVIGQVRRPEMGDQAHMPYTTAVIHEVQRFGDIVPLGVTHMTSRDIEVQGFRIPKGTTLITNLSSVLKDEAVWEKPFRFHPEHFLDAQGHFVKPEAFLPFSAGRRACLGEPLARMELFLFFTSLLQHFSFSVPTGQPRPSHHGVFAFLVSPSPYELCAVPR

`CCC[C@H]1N(C(=O)c2cnccc2C(F)(F)F)CCC[C@@]1(Oc1csc(C(F)(F)F)c1)C(=O)N1CCN(c2ccccc2OCCCC(=O)O)CC1` showed an AUC/dose [1] of 0.1 µM·h, a clearance [2] of 23 mL/min/kg and a clearance [3] of 4.1 mL/min/kg. The IC50 [4] was greater than 50 µM, the IC50 [5] was greater than 50 µM and the inhibition in vivo at 100 mg/kg [6] was 27%. For the same compound, the IC50 [7] was greater than 50 µM, the Activity [8] was “Non-toxic” and the Activity [9] was “Active”. The TGI [10] was 85%, the IC50 [11] was greater than 50 µM and the IC50 [12] was 0.007 µM. The Activity [13] was “Active”, the Papp A→B [14] was 18 ×10⁻⁶ cm/s and the Activity [15] was “Active”. The inhibition in vivo at 200 mg/kg [16] was 60%, the TGI [17] was 81% and the inhibition in vivo at 200 mg/kg [18] was 49%. The IC50 [19] was 0.18 µM, the IC50 [20] was greater than 50 µM and the TDI [21] was “Active”. The Activity [22] was “Active”, the inhibition in vivo at 100 mg/kg [23] was 31% and the Activity [24] was “Active”. For the same compound, the inhibition in vivo at 50 mg/kg [25] was 41%, the Activity [26] was “Active” and the Activity [27] was “Active”. The IC50 [28] was greater than 50 µM, the “Ratio IC50” value [29] was greater than 500 and the “Ratio IC50” value [30] was greater than 500. For the same compound, the Activity [31] was “Active”.

— ChEMBL document CHEMBL3804796, “Discovery of Novel 3,3-Disubstituted Piperidines as Orally Bioavailable, Potent, and Efficacious HDM2-p53 Inhibitors” (ACS Med Chem Lett, 2016)
